From ChEMBL document CHEMBL4014309, “Development of an Acrylate Derivative Targeting the NLRP3 Inflammasome for the Treatment of Inflammatory Bowel Disease” (J Med Chem, 2017)
Converted amounts (≈) assume the structure as drawn. The source made the active and inactive calls. The rule behind the calls is not given here.

Tests used:
[1] = target: T1, Caspase-1 (Homo sapiens) (UniProt P29466); assay: Inhibition of recombinant human caspase-1 at 10 to 100 uM using z-YVAD-AFC as substrate measured every 10 mins for 3 hrs by fluorescence analysis
T1 sequence (whole entry): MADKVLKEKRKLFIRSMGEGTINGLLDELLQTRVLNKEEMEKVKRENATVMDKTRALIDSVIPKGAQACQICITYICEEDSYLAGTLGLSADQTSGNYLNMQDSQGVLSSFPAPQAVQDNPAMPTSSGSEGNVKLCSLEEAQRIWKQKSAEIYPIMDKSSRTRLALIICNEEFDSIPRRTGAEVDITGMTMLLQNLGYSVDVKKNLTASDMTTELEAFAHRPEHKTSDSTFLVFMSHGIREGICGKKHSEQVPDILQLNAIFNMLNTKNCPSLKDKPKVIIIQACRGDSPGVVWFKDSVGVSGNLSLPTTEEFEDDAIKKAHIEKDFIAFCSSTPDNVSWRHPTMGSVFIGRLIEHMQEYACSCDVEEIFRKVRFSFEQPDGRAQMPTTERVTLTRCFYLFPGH

[2] = tested on: Rattus norvegicus; assay: Anti-inflammatory activity in DNBS-induced Sprague-Dawley rat colitis model assessed as DNBS-induced TNFalpha levels in colon at 25 mg/kg/day, ig for 6 days simulatneously with 6 days of DNBS-challenge by ELISA (reference value: 5.9 +/- 0.6 pg/mg); type: functional
[3] = tested on: Rattus norvegicus; assay: Antiinflammatory activity in DNBS-induced Sprague-Dawley rat colitis model assessed as DNBS-induced decrease in colonic length at 50 mg/kg/day, ig administered as suspension in olive oil for 6 days simulatneously with 6 days of DNBS-challenge (reference value: -34.4%); type: functional; set-up: scale not given: the % may be the effect or the level left
[4] = Cytotoxicity against human THP1 cells assessed as cell viability at 100 uM after 72 hrs by MTT assay; type: cell-based; settings: THP-1 cells, read-out: Activity
How it was run: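 Human THP-1 cells were exposed to 0.1–100 µM for 72 h, and viability was read by MTT. TC50 is the concentration that cuts viability by 50%; percent viable cells at 100 µM is also reported. Mean ± SEM of ≥3 experiments.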

[5] = target: NACHT, LRR and PYD domains-containing protein 3 (Homo sapiens) (UniProt Q96P20); assay: Inhibition of recombinant human NLRP3 ATPase assessed as hydrolysis of ATP at 100 uM preincubated for 15 mins followed by addition of ATP measured after 40 mins by ADP-Glo assay
How it was run: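 Human recombinant NLRP3 (0.105 µg) in 20 mM Tris-HCl pH 7.8, 133 mM NaCl, 20 mM MgCl2, 3 mM KCl, 0.56 mM EDTA, 0.5% DMSO. Compound (100 or 50 µM) was preincubated 15 min at 37 °C, then ATP (250 µM) was added for 40 min at 37 °C. ADP was read by ADP-Glo luminescence. Result is % inhibition vs vehicle; mean ± SEM, ≥3 experiments.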

[6] = tested on: Rattus norvegicus; assay: Antiinflammatory activity in DNBS-induced Sprague-Dawley rat colitis model assessed as attenuation of DNBS-induced decrease in colonic length administered ig as suspension in olive oil for 6 days simulatneously with 6 days of DNBS-challenge; type: functional
[7] = target: NACHT, LRR and PYD domains-containing protein 3 (Mus musculus) (UniProt Q8R4B8); assay: Inhibition of NLRP3 inflammasome in LPS-primed C57BL/6 mouse bone marrow derived macrophages assessed as reduction in ATP-induced IL-1beta production at 10 uM preincubated for 1 hr followed by stimulation with ATP measured after 30 mins by ELISA
How it was run: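 C57BL/6 bone marrow macrophages, differentiated with 20% L-cell medium, were primed with LPS (1 µg/mL, 3 h). They were then exposed to compound or vehicle for 1 h and stimulated with ATP (5 mM, 30 min). IL-1β released into the medium was measured by ELISA.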

[8] = target: NACHT, LRR and PYD domains-containing protein 3 (Mus musculus) (UniProt Q8R4B8); assay: Inhibition of NLRP3 in C57BL/6 mouse bone marrow derived macrophages assessed as reduction in LPS-induced IL-1beta gene expression at 10 to 100 uM preincubated for 30 mins followed by LPS stimulation measured after 4 hrs by qRT-PCR analysis
How it was run: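 C57BL/6 bone marrow macrophages, differentiated with 20% L-cell medium, were preincubated with compound for 30 min. They were then left untreated or given LPS (1 ng/mL, 4 h). Tnfa, Il6 and Il1b expression was measured by quantitative RT-PCR as 2^-ΔΔCt.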

[9] = tested on: Rattus norvegicus; assay: Anti-inflammatory activity in DNBS-induced Sprague-Dawley rat colitis model assessed as DNBS-induced IL-1beta levels in colon at 12.5 mg/kg/day, ig for 6 days simulatneously with 6 days of DNBS-challenge by ELISA (reference value: 22.3 +/- 2.9 ng/mg); type: functional
[10] = tested on: Rattus norvegicus; assay: Toxicity in Sprague-Dawley rat at 50 mg/kg/day, ig; type: organism-based; settings: in vivo, po
How it was run: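 Rats received intrarectal DNBS (15 mg in 0.25 mL 50% ethanol) or none. Dosing was intragastric for 6 days from induction: compound 12.5–50 mg/kg/day in 0.2 mL olive oil, or dexamethasone 1 mg/kg/day in 0.2 mL 1% methylcellulose. Body weight change was recorded at end; n = 10, mean ± SEM.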

[11] = target: NACHT, LRR and PYD domains-containing protein 3 (Homo sapiens) (UniProt Q96P20); assay: Irreversible inhibition of His-FLAG- tagged NLRP3-ATPase (unknown origin) at 100 uM preincubated for 55 mins followed by ATP addition measured after 40 mins by ADP-Glo assay
How it was run: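 His-FLAG NLRP3 (105 ng/well) captured on anti-FLAG-coated, BSA-blocked wells for 3 h at 4 °C. Compound (100 µM final, 2% DMSO) preincubated 55 min at 37 °C. Wells were washed three times (or not washed), then ATP (250 µM) was added for 40 min at 37 °C. ADP was read by ADP-Glo. Equal protein loading was checked by anti-His ELISA.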

[12] = tested on: Jejunum; assay: Drug metabolism in Sprague-Dawley rat jejunum assessed as 2-(2-chlorobenzyl)acrylic acid level at 12.5 mg as suspension in olive oil measured after 2 hrs by UHPLC-M; type: ADME, tissue-based; settings: in vivo
[13] = tested on: Rattus norvegicus; assay: Antiinflammatory activity in DNBS-induced Sprague-Dawley rat colitis model assessed as reduction in DNBS-induced spleen weight increase by measuring increase in spleen weight at 50 mg/kg/day, ig administered as suspension in olive oil for 6 days simulatneously with 6 days of DNBS-challenge measured daily during compound dosing (reference value: 39.3%); type: functional; set-up: scale not given: the % may be the effect or the level left
How it was run: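 Spleen weight was used as an index of systemic inflammation. Rats had intrarectal DNBS (15 mg/0.25 mL 50% ethanol) and 6 days of intragastric dosing: 1 mg/kg/day in 1% methylcellulose, or 12.5–50 mg/kg/day in 0.2 mL olive oil. The spleen was weighed at sacrifice and expressed as percent increase versus control, n = 10.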

[14] = Solubility of the compound in PBS at 1.56 mg […] and pH 7.4 after 24 hrs by UHPLC-MS analysis; type: physicochemical
[15] = tested on: Rattus norvegicus; assay: Antiinflammatory activity in DNBS-induced Sprague-Dawley rat colitis model assessed as DNBS-induced macroscopic damage score at 50 mg/kg/day, ig administered as suspension in olive oil for 6 days simulatneously with 6 days of DNBS-challenge (reference value: 8.6 +/- 0.6); type: functional

NACHT, LRR and PYD domains-containing protein 3 (Mus musculus), sequence (Q8R4B8 whole entry, the tested form may be a part): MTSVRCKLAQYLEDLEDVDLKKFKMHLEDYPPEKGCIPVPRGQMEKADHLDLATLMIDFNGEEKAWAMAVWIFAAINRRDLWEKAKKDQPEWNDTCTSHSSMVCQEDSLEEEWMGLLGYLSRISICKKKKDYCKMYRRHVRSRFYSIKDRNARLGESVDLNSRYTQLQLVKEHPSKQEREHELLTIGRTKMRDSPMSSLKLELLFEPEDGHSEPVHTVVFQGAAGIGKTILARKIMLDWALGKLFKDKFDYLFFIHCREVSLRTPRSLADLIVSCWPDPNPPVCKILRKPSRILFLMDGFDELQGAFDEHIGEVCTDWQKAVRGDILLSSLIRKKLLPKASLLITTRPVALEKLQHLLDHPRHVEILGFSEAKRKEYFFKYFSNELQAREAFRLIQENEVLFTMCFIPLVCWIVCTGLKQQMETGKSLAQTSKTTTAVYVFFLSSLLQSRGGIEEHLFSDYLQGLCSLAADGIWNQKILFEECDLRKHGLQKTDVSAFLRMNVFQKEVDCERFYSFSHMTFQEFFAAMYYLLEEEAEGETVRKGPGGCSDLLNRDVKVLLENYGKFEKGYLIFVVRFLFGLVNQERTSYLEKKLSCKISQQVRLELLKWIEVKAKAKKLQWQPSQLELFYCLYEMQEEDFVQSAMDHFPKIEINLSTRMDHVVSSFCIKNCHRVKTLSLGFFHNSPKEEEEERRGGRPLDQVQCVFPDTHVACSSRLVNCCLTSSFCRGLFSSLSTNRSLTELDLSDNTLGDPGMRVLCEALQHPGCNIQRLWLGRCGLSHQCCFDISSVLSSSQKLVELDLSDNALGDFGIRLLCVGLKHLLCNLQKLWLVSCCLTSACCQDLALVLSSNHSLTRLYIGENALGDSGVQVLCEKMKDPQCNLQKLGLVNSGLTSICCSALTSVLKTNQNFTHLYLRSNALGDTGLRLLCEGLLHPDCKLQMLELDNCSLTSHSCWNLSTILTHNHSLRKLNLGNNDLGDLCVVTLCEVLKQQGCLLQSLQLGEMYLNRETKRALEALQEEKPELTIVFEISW
NACHT, LRR and PYD domains-containing protein 3 (Homo sapiens), sequence (Q96P20 whole entry, the tested form may be a part): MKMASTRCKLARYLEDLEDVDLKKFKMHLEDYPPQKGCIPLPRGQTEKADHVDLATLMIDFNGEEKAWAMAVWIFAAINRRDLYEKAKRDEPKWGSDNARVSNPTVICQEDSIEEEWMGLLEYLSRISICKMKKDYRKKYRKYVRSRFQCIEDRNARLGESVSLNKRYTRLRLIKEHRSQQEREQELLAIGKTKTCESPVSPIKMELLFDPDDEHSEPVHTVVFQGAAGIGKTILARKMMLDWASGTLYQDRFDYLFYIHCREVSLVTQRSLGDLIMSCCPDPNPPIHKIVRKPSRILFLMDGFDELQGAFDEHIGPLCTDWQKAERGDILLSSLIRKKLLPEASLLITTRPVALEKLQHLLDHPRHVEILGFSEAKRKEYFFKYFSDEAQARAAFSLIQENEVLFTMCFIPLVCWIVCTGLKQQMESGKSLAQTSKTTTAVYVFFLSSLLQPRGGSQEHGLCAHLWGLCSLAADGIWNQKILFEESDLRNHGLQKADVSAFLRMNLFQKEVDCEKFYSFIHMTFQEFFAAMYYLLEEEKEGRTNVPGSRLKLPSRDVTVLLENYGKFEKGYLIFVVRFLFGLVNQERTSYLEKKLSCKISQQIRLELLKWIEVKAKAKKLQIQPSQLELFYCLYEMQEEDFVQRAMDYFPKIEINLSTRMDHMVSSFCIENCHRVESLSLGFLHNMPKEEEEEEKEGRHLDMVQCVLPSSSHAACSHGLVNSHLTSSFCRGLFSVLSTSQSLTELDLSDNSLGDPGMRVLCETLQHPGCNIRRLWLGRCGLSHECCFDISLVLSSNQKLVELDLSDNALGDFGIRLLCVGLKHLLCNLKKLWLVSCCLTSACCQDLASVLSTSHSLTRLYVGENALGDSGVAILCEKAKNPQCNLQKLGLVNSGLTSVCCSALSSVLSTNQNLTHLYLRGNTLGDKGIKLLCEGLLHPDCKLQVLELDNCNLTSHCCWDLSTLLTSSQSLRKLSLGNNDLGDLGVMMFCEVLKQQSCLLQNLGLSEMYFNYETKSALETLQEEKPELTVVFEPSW

inhibition [1]: inactive
inhibition [5]: 52%
inhibition [7]: Active
inhibition [8]: Active
inhibition [11]: 45%
Drug metabolism [12]: Metabolite_Detected
solubility at 24 h [14]: 6 µg/mL (≈ 26.7 µM)
Structure (SMILES): C=C(Cc1ccccc1Cl)C(=O)OCC
Activity [2]: 3.3 pg/mg
Activity [3]: -8%
viability at 72 h, 100 µM [4]: 96.6%
Activity [6]: Dose-dependent effect
Activity [9]: 16.4 ng/mg
Activity [10]: Non-Toxic
Activity [13]: 4.8%
Activity_index [15]: 2.8
